Data published in ChEMBL document CHEMBL5058577, “EUbOPEN Chemogenomics Library 2 (Multiplex)” (2022).

Test system: Fibroblast
Assay: Multiplex assay against human fibroblast
Format: toxicity, cell-based
Method in brief: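 Live cells were stained at seeding with Hoechst33342, BioTracker Green Microtubule Cytoskeleton Dye, MitoTracker Red and Annexin V Alexa Fluor 680, then imaged on a CQ1 microscope at 37°C and 5% CO2 after compound addition. CellPathfinder machine-learning gating split cells into Hoechst high-intensity objects or normal cells. Normal cells were split into healthy, pyknosed or fragmented nuclei, and pyknosed cells into mitotic or apoptotic. Tubulin, mitochondrial-mass and membrane-permeability phenotypes are per cents of healthy-nucleus cells.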

[1] = 12 h, 1 µM, compound concentration 1 uM, replicate 1
[2] = 12 h, 1 µM, compound concentration 1 uM, replicate 2
[3] = 12 h, 10 µM, compound concentration 10 uM, replicate 1
[4] = 12 h, 10 µM, compound concentration 10 uM, replicate 2
[5] = 24 h, 1 µM, compound concentration 1 uM, replicate 1
[6] = 24 h, 1 µM, compound concentration 1 uM, replicate 2
[7] = 24 h, 10 µM, compound concentration 10 uM, replicate 1
[8] = 24 h, 10 µM, compound concentration 10 uM, replicate 2
[9] = 48 h, 1 µM, compound concentration 1 uM, replicate 1
[10] = 48 h, 1 µM, compound concentration 1 uM, replicate 2
[11] = 48 h, 10 µM, compound concentration 10 uM, replicate 1
[12] = 48 h, 10 µM, compound concentration 10 uM, replicate 2

## CC(C)(C)c1ccc(CSc2cnn(C(C)(C)C)c(=O)c2Cl)cc1 [PYRIDABEN]
[1]
  Population Apoptotic (%): 46%
  Population Fragmented Nuclei (%): 15%
  Population Healthy Nuclei (%): 66%
  Population Hoechst High Intensity Objects (%): 1%
  Population Membrane Permeable-Phenotype (%): 3%
  Population Mitochondria Different-Phenotype (%): 1%
  Population Mitotic Cells (%): 53%
  Population Normal (%): 98%
  Population Pyknosed Nuclei (%): 17%
  Population Tubulin-Different-Phenotype (%): 28%
  Total Cell Count: 148
[2]
  Population Apoptotic (%): 44%
  Population Fragmented Nuclei (%): 27%
  Population Healthy Nuclei (%): 47%
  Population Hoechst High Intensity Objects (%): 4%
  Population Membrane Permeable-Phenotype (%): 12%
  Population Mitochondria Different-Phenotype (%): 7%
  Population Mitotic Cells (%): 55%
  Population Normal (%): 95%
  Population Pyknosed Nuclei (%): 25%
  Population Tubulin-Different-Phenotype (%): 57%
  Total Cell Count: 142
[3]
  Population Apoptotic (%): 25%
  Population Fragmented Nuclei (%): 11%
  Population Healthy Nuclei (%): 68%
  Population Hoechst High Intensity Objects (%): 4%
  Population Membrane Permeable-Phenotype (%): 2%
  Population Mitochondria Different-Phenotype (%): 5%
  Population Mitotic Cells (%): 74%
  Population Normal (%): 95%
  Population Pyknosed Nuclei (%): 20%
  Population Tubulin-Different-Phenotype (%): 35%
  Total Cell Count: 139
[4]
  Population Apoptotic (%): 47%
  Population Fragmented Nuclei (%): 25%
  Population Healthy Nuclei (%): 49%
  Population Hoechst High Intensity Objects (%): 1%
  Population Membrane Permeable-Phenotype (%): 12%
  Population Mitochondria Different-Phenotype (%): 4%
  Population Mitotic Cells (%): 52%
  Population Normal (%): 98%
  Population Pyknosed Nuclei (%): 25%
  Population Tubulin-Different-Phenotype (%): 54%
  Total Cell Count: 136
[5]
  Population Apoptotic (%): 35%
  Population Fragmented Nuclei (%): 17%
  Population Healthy Nuclei (%): 71%
  Population Hoechst High Intensity Objects (%): 0%
  Population Membrane Permeable-Phenotype (%): 0%
  Population Mitochondria Different-Phenotype (%): 2%
  Population Mitotic Cells (%): 64%
  Population Normal (%): 99%
  Population Pyknosed Nuclei (%): 11%
  Population Tubulin-Different-Phenotype (%): 20%
  Total Cell Count: 148
[6]
  Population Apoptotic (%): 36%
  Population Fragmented Nuclei (%): 30%
  Population Healthy Nuclei (%): 48%
  Population Hoechst High Intensity Objects (%): 4%
  Population Membrane Permeable-Phenotype (%): 7%
  Population Mitochondria Different-Phenotype (%): 8%
  Population Mitotic Cells (%): 63%
  Population Normal (%): 95%
  Population Pyknosed Nuclei (%): 21%
  Population Tubulin-Different-Phenotype (%): 50%
[7]
  Population Apoptotic (%): 56%
  Population Fragmented Nuclei (%): 13%
  Population Healthy Nuclei (%): 62%
  Population Hoechst High Intensity Objects (%): 2%
  Population Membrane Permeable-Phenotype (%): 1%
  Population Mitochondria Different-Phenotype (%): 7%
  Population Mitotic Cells (%): 43%
  Population Normal (%): 97%
  Population Pyknosed Nuclei (%): 23%
  Population Tubulin-Different-Phenotype (%): 40%
  Total Cell Count: 139
[8]
  Population Apoptotic (%): 54%
  Population Fragmented Nuclei (%): 28%
  Population Healthy Nuclei (%): 48%
  Population Hoechst High Intensity Objects (%): 0%
  Population Membrane Permeable-Phenotype (%): 9%
  Population Mitochondria Different-Phenotype (%): 9%
  Population Mitotic Cells (%): 45%
  Population Normal (%): 99%
  Population Pyknosed Nuclei (%): 22%
  Population Tubulin-Different-Phenotype (%): 53%
  Total Cell Count: 136
[9]
  Population Apoptotic (%): 50%
  Population Fragmented Nuclei (%): 27%
  Population Healthy Nuclei (%): 62%
  Population Hoechst High Intensity Objects (%): 1%
  Population Membrane Permeable-Phenotype (%): 0%
  Population Mitochondria Different-Phenotype (%): 4%
  Population Mitotic Cells (%): 50%
  Population Normal (%): 98%
  Population Pyknosed Nuclei (%): 9%
  Population Tubulin-Different-Phenotype (%): 28%
  Total Cell Count: 164
[10]
  Population Apoptotic (%): 45%
  Population Fragmented Nuclei (%): 43%
  Population Healthy Nuclei (%): 41%
  Population Hoechst High Intensity Objects (%): 4%
  Population Membrane Permeable-Phenotype (%): 6%
  Population Mitochondria Different-Phenotype (%): 15%
  Population Mitotic Cells (%): 54%
  Population Normal (%): 95%
  Population Pyknosed Nuclei (%): 15%
  Population Tubulin-Different-Phenotype (%): 63%
  Total Cell Count: 153
[11]
  Population Apoptotic (%): 72%
  Population Fragmented Nuclei (%): 19%
  Population Healthy Nuclei (%): 62%
  Population Hoechst High Intensity Objects (%): 4%
  Population Membrane Permeable-Phenotype (%): 0%
  Population Mitochondria Different-Phenotype (%): 8%
  Population Mitotic Cells (%): 28%
  Population Normal (%): 95%
  Population Pyknosed Nuclei (%): 18%
  Population Tubulin-Different-Phenotype (%): 49%
  Total Cell Count: 143
[12]
  Population Apoptotic (%): 63%
  Population Fragmented Nuclei (%): 36%
  Population Healthy Nuclei (%): 48%
  Population Hoechst High Intensity Objects (%): 5%
  Population Membrane Permeable-Phenotype (%): 8%
  Population Mitochondria Different-Phenotype (%): 10%
  Population Mitotic Cells (%): 36%
  Population Normal (%): 94%
  Population Pyknosed Nuclei (%): 15%
  Population Tubulin-Different-Phenotype (%): 58%
  Total Cell Count: 131

## Cc1c(Cc2ccc3ccccc3n2)c2cc(F)ccc2n1CC(=O)O [TIMAPIPRANT]
[1]
  Population Apoptotic (%): 41%
  Population Fragmented Nuclei (%): 12%
  Population Healthy Nuclei (%): 67%
  Population Hoechst High Intensity Objects (%): 5%
  Population Membrane Permeable-Phenotype (%): 1%
  Population Mitochondria Different-Phenotype (%): 7%
  Population Mitotic Cells (%): 58%
  Population Normal (%): 94%
  Population Pyknosed Nuclei (%): 19%
  Population Tubulin-Different-Phenotype (%): 26%
  Total Cell Count: 171
[2]
  Population Apoptotic (%): 33%
  Population Fragmented Nuclei (%): 28%
  Population Healthy Nuclei (%): 49%
  Population Membrane Permeable-Phenotype (%): 9%
  Population Mitochondria Different-Phenotype (%): 4%
  Population Mitotic Cells (%): 66%
  Population Pyknosed Nuclei (%): 22%
  Population Tubulin-Different-Phenotype (%): 43%
  Total Cell Count: 142
[3]
  Population Apoptotic (%): 66%
  Population Fragmented Nuclei (%): 13%
  Population Healthy Nuclei (%): 77%
  Population Hoechst High Intensity Objects (%): 2%
  Population Membrane Permeable-Phenotype (%): 0%
  Population Mitochondria Different-Phenotype (%): 7%
  Population Mitotic Cells (%): 33%
  Population Normal (%): 97%
  Population Pyknosed Nuclei (%): 8%
  Population Tubulin-Different-Phenotype (%): 35%
  Total Cell Count: 147
[4]
  Population Apoptotic (%): 53%
  Population Fragmented Nuclei (%): 26%
  Population Healthy Nuclei (%): 53%
  Population Hoechst High Intensity Objects (%): 5%
  Population Membrane Permeable-Phenotype (%): 1%
  Population Mitotic Cells (%): 46%
  Population Normal (%): 95%
  Population Pyknosed Nuclei (%): 19%
  Population Tubulin-Different-Phenotype (%): 43%
  Total Cell Count: 160
[5]
  Population Apoptotic (%): 33%
  Population Fragmented Nuclei (%): 9%
  Population Healthy Nuclei (%): 73%
  Population Hoechst High Intensity Objects (%): 1%
  Population Membrane Permeable-Phenotype (%): 3%
  Population Mitochondria Different-Phenotype (%): 2%
  Population Mitotic Cells (%): 66%
  Population Normal (%): 98%
  Population Pyknosed Nuclei (%): 17%
  Population Tubulin-Different-Phenotype (%): 26%
  Total Cell Count: 158
[6]
  Population Apoptotic (%): 47%
  Population Fragmented Nuclei (%): 30%
  Population Healthy Nuclei (%): 52%
  Population Hoechst High Intensity Objects (%): 5%
  Population Membrane Permeable-Phenotype (%): 7%
  Population Mitochondria Different-Phenotype (%): 4%
  Population Mitotic Cells (%): 52%
  Population Normal (%): 94%
  Population Tubulin-Different-Phenotype (%): 38%
  Total Cell Count: 142
[7]
  Population Apoptotic (%): 66%
  Population Fragmented Nuclei (%): 14%
  Population Healthy Nuclei (%): 77%
  Population Hoechst High Intensity Objects (%): 2%
  Population Membrane Permeable-Phenotype (%): 0%
  Population Mitochondria Different-Phenotype (%): 6%
  Population Mitotic Cells (%): 33%
  Population Normal (%): 97%
  Population Pyknosed Nuclei (%): 8%
  Population Tubulin-Different-Phenotype (%): 30%
  Total Cell Count: 150
[8]
  Population Apoptotic (%): 52%
  Population Fragmented Nuclei (%): 29%
  Population Healthy Nuclei (%): 58%
  Population Hoechst High Intensity Objects (%): 7%
  Population Membrane Permeable-Phenotype (%): 3%
  Population Mitochondria Different-Phenotype (%): 10%
  Population Mitotic Cells (%): 47%
  Population Normal (%): 92%
  Population Pyknosed Nuclei (%): 12%
  Population Tubulin-Different-Phenotype (%): 52%
  Total Cell Count: 164
[9]
  Population Apoptotic (%): 72%
  Population Fragmented Nuclei (%): 15%
  Population Healthy Nuclei (%): 72%
  Population Hoechst High Intensity Objects (%): 7%
  Population Membrane Permeable-Phenotype (%): 0%
  Population Mitochondria Different-Phenotype (%): 2%
  Population Mitotic Cells (%): 27%
  Population Normal (%): 92%
  Population Pyknosed Nuclei (%): 12%
  Population Tubulin-Different-Phenotype (%): 25%
  Total Cell Count: 162
[10]
  Population Apoptotic (%): 61%
  Population Fragmented Nuclei (%): 36%
  Population Healthy Nuclei (%): 48%
  Population Hoechst High Intensity Objects (%): 6%
  Population Membrane Permeable-Phenotype (%): 2%
  Population Mitochondria Different-Phenotype (%): 1%
  Population Mitotic Cells (%): 38%
  Population Normal (%): 94%
  Population Pyknosed Nuclei (%): 14%
  Population Tubulin-Different-Phenotype (%): 34%
  Total Cell Count: 150
[11]
  Population Apoptotic (%): 66%
  Population Fragmented Nuclei (%): 18%
  Population Healthy Nuclei (%): 75%
  Population Hoechst High Intensity Objects (%): 5%
  Population Membrane Permeable-Phenotype (%): 0%
  Population Mitochondria Different-Phenotype (%): 3%
  Population Mitotic Cells (%): 33%
  Population Normal (%): 94%
  Population Pyknosed Nuclei (%): 6%
  Population Tubulin-Different-Phenotype (%): 31%
  Total Cell Count: 152
[12]
  Population Apoptotic (%): 60%
  Population Fragmented Nuclei (%): 30%
  Population Healthy Nuclei (%): 59%
  Population Hoechst High Intensity Objects (%): 2%
  Population Membrane Permeable-Phenotype (%): 1%
  Population Mitochondria Different-Phenotype (%): 1%
  Population Mitotic Cells (%): 40%
  Population Normal (%): 97%
  Population Pyknosed Nuclei (%): 9%
  Population Tubulin-Different-Phenotype (%): 37%
  Total Cell Count: 157
